Experimental data reported in ChEMBL document CHEMBL1135464, “3-Aryl-2-quinolone derivatives: synthesis and characterization of in vitro and in vivo antitumor effects with emphasis on a new therapeutical target connected with cell migration” (J Med Chem, 2002).
Calls of active or inactive are those of the source. The calls are words filed in the database; no cut-off is given here.

Columns and labels:
A-427 [1] = test: Cytotoxicity against A-427 nonsmall lung cell line using MTT colorimetric assay; type: functional, cell-based; details: Homo sapiens
Summary of the method: (§1)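 Human tumour lines from ATCC were grown at 37 °C in sealed dishes in MEM with 5% FCS. Cells were seeded at 40000 cells/mL in 96-well plates and left 24 h to plate. Each drug was then tested at six concentrations from 10^-5 to 10^-9 M. Growth was read by colorimetric MTT assay.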

A549 [2] = test: Cytotoxicity against A549 nonsmall lung cell line using MTT colorimetric assay; type: functional, cell-based; details: Homo sapiens; summary of the method: as §1
A 172 [3] = test: Cytotoxicity against A-172 glioblastomas using MTT colorimetric assay; type: functional, cell-based; details: Homo sapiens; summary of the method: as §1
[4] = Evaluated in vivo for maximum tolerated dose and found to be nontoxic; type: ADME, organism-based
HCT-15 [5] = test: Cytotoxicity against HCT-15 colon cell line using MTT colorimetric assay; type: functional, cell-based; details: Homo sapiens; summary of the method: as §1
J82 [6] = test: Cytotoxicity against J82 bladder cell lines using MTT colorimetric assay; type: functional, cell-based; details: Homo sapiens; summary of the method: as §1
LoVo [7] = test: Cytotoxicity measured on LoVo colon cell line using MTT colorimetric assay; type: functional, cell-based; details: Homo sapiens; summary of the method: as §1
PC-3 [8] = test: Cytotoxicity against prostate cell line PC-3 using MTT colorimetric assay; type: functional, cell-based; details: Homo sapiens; summary of the method: as §1
T47D [9] = test: Cytotoxicity against Breast cancer cell line T-47D using MTT colorimetric assay; type: functional, cell-based; details: Homo sapiens; summary of the method: as §1
T-24 [10] = test: Cytotoxicity against T24 bladder cell lines using MTT colorimetric assay; type: functional, cell-based; details: Homo sapiens; summary of the method: as §1
U373 MG [11] = test: Cytotoxicity against U-373 MG glioblastomas using MTT colorimetric assay; type: functional, cell-based, U-373MG ATCC; details: Homo sapiens; summary of the method: as §1
U-87 MG [12] = test: Cytotoxicity against U-87 MG glioblastomas using MTT colorimetric assay; type: functional, cell-based, U-87MG ATCC; details: Homo sapiens; summary of the method: as §1
MCF7 [13] = test: Cytotoxicity against Breast cancer cell line MCF-7 using MTT colorimetric assay; type: functional, cell-based; details: Homo sapiens; summary of the method: as §1
HCT-15 [14] = test: Cytotoxicity against HCT-15 colon cell line using MTT colorimetric assay at 1x 10 E-5; type: functional, cell-based; details: Homo sapiens; summary of the method: as §1
MCF7 [15] = test: Cytotoxicity against Breast cancer cell line MCF-7 using MTT colorimetric assay at 1x 10 E-5; type: functional, cell-based; details: Homo sapiens; summary of the method: as §1
A-427 [16] = test: Cytotoxicity against A-427 nonsmall lung cell line using MTT colorimetric assay; NE is no effect at 1x 10 E-5; type: functional, cell-based; details: Homo sapiens; summary of the method: as §1
A549 [17] = test: Cytotoxicity against A549 nonsmall lung cell line using MTT colorimetric assay; NE is no effect at 1x 10 E-5; type: functional, cell-based; details: Homo sapiens; summary of the method: as §1
A 172 [18] = test: Cytotoxicity against A-172 glioblastomas using MTT colorimetric assay; NE is no effect at 1x 10 E-5; type: functional, cell-based; details: Homo sapiens; summary of the method: as §1
HCT-15 [19] = test: Cytotoxicity against HCT-15 colon cell line using MTT colorimetric assay; NE is no effect at 1x 10 E-5; type: functional, cell-based; details: Homo sapiens; summary of the method: as §1
J82 [20] = test: Cytotoxicity against J82 bladder cell lines using MTT colorimetric assay; NE is no effect at 1x 10 E-5; type: functional, cell-based; details: Homo sapiens; summary of the method: as §1
MCF7 [21] = test: Cytotoxicity against Breast cancer cell line MCF-7 using MTT colorimetric assay; NE is no effect at 1x 10 E-5; type: functional, cell-based; details: Homo sapiens; summary of the method: as §1
LoVo [22] = test: Cytotoxicity against LoVo colon cell line using MTT colorimetric assay; NE is no effect at 1x 10 E-5; type: functional, cell-based; details: Homo sapiens; summary of the method: as §1
PC-3 [23] = test: Cytotoxicity against prostate cell line PC-3 using MTT colorimetric assay; NE is no effect at 1x 10 E-5; type: functional, cell-based; details: Homo sapiens; summary of the method: as §1
T-24 [24] = test: Cytotoxicity against T24 bladder cell lines using MTT colorimetric assay; NE is no effect at 1x 10 E-5; type: functional, cell-based; details: Homo sapiens; summary of the method: as §1
U373 MG [25] = test: Cytotoxicity against U-373 MG glioblastomas using MTT colorimetric assay; NE is no effect at 1x 10 E-5; type: functional, cell-based; details: Homo sapiens; U-373MG ATCC; summary of the method: as §1
T47D [26] = test: Cytotoxicity against Breast cancer cell line T-47D using MTT colorimetric assay; NE is no effect at 1x 10 E-5; type: functional, cell-based; details: Homo sapiens; summary of the method: as §1
U-87 MG [27] = test: Cytotoxicity against U-87 MG glioblastomas using MTT colorimetric assay; NE is no effect at 1x 10 E-5; type: functional, cell-based; details: Homo sapiens; U-87MG ATCC; summary of the method: as §1

SMILES | IC50 (A-427 [1]) [µM] | IC50 (A549 [2]) [µM] | IC50 (A 172 [3]) [µM] | MTD [4] [mg/kg] | IC50 (HCT-15 [5]) [µM] | IC50 (J82 [6]) [µM] | IC50 (LoVo [7]) [µM] | IC50 (PC-3 [8]) [µM] | IC50 (T47D [9]) [µM] | IC50 (T-24 [10]) [µM] | IC50 (U373 MG [11]) [µM] | IC50 (U-87 MG [12]) [µM] | IC50 (MCF7 [13]) [µM] | also measured
COc1ccc(-c2cc3c(OC)cc(OC)cc3n(CCN(C)C)c2=O)cc1 | > 10 | > 10 | > 10 | 160 | > 10 | > 10 | > 10 | > 10 | > 10 | > 10 | > 10 | > 10 | > 10 | –
COc1ccc(-c2cc3c(OC)cc(OC)c4c3n(c2=O)CCC4=O)cc1 | > 10 | > 10 | > 10 | 160 | > 10 | > 10 | > 10 | > 10 | > 10 | > 10 | > 10 | > 10 | > 10 | –
Cn1c(=O)c(-c2ccc(O)cc2)cc2c(O)cc(O)cc21 | > 10 | > 10 | > 10 | 160 | > 10 | > 10 | > 10 | > 10 | > 10 | > 10 | > 10 | > 10 | > 10 | –
CC(=O)Oc1ccc(-c2cc3c(OC(C)=O)cc(OC(C)=O)cc3n(C)c2=O)cc1 | > 10 | > 10 | > 10 | 160 | > 10 | > 10 | > 10 | > 10 | > 10 | > 10 | > 10 | > 10 | > 10 | –
Oc1ccc(-c2cc3c(O)cc(O)cc3nc2O)cc1 | > 10 | > 10 | > 10 | 160 | > 10 | > 10 | > 10 | > 10 | > 10 | > 10 | > 10 | > 10 | > 10 | –
COC(=O)CCn1c(=O)c(-c2ccc(OC)cc2)cc2c(OC)cc(OC)cc21 | > 10 | > 10 | > 10 | 160 | – | > 10 | > 10 | > 10 | > 10 | > 10 | > 10 | > 10 | > 10 | IC50 (HCT-15 [14]): > 10 µM
CCN(CC)C(=O)Cn1c(=O)c(-c2ccc(OC)cc2)cc2c(OC)cc(OC)cc21 | > 10 | > 10 | > 10 | 160 | > 10 | > 10 | > 10 | > 10 | > 10 | > 10 | > 10 | > 10 | – | IC50 (MCF7 [15]): > 10 µM
COc1cc(OC)c2cc(-c3ccc(OC(C)=O)cc3)c(=O)n(C)c2c1 | > 10 | > 10 | > 10 | 160 | > 10 | > 10 | > 10 | > 10 | > 10 | > 10 | > 10 | > 10 | > 10 | –
COc1ccc(-c2cc3c(OC)cc(OC)cc3nc2S)cc1 | – | – | – | 160 | – | – | – | – | – | – | – | – | – | Cytotoxicity (A-427 [16]): inactive; Cytotoxicity (A549 [17]): inactive; Cytotoxicity (A 172 [18]): inactive; Cytotoxicity (HCT-15 [19]): inactive; Cytotoxicity (J82 [20]): inactive; Cytotoxicity (MCF7 [21]): inactive; Cytotoxicity (LoVo [22]): inactive; Cytotoxicity (PC-3 [23]): inactive; Cytotoxicity (T-24 [24]): inactive; Cytotoxicity (U373 MG [25]): inactive; Cytotoxicity (T47D [26]): inactive; Cytotoxicity (U-87 MG [27]): inactive
COc1ccc(-c2cc3c(OC)cc(OC)cc3n(CCCC#N)c2=O)cc1 | > 10 | > 10 | > 10 | 160 | > 10 | > 10 | > 10 | > 10 | > 10 | > 10 | > 10 | > 10 | > 10 | –
